Measured values taken from ChEMBL document CHEMBL1149883, “alpha-Glucosidase inhibitory activity of triterpenoids from Cichorium intybus” (J Nat Prod, 2008).
Activity calls are given as the source filed them. The rule behind the calls is not given here.

Target: not listed separately
Experiment: (§1) Inhibition of Saccharomyces sp. alpha-glucosidase
Summary of the method: (§2)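 Read spectrophotometrically at pH 6.9 and 37 °C in 50 mM sodium phosphate buffer with 100 mM NaCl. Substrate was 0.5 mM p-nitrophenyl α-D-glucopyranoside, and enzyme was 250 m units/mL. The rise in absorbance at 400 nm from PNP-G hydrolysis was followed continuously. 1-Deoxynojirimycin (0.425 mM) and acarbose (0.78 mM) served as positive controls. Modified from Oki et al.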

| SMILES | IC50 |
| --- | --- |
| C[C@H]1C(=O)CC[C@@H]2[C@]1(C)CC[C@H]1[C@@]2(C)CC[C@@]2(C)[C@@H]3CC(C)(C)CC[C@]3(C)CC[C@]12C [FRIEDELINE] | 321 µM |
| COc1cc(C(=O)O)ccc1O [VANILLIC ACID] | 69 µM |
| C=C1[C@H](OC(C)=O)C[C@]2(C)CC[C@]3(C)[C@H](CC[C@@H]4[C@@]5(C)CC[C@H](OC(C)=O)C(C)(C)[C@@H]5CC[C@]43C)[C@H]2[C@H]1C | 10 µM |
| OC[C@H]1NC[C@H](O)[C@@H](O)[C@@H]1O [DUVOGLUSTAT] | 425 µM |
| C=C1[C@H](O)C[C@]2(C)CC[C@]3(C)[C@H](CC[C@@H]4[C@@]5(C)CC[C@H](O)C(C)(C)[C@@H]5CC[C@]43C)[C@H]2[C@H]1C | 51.9 µM |

Test system: Saccharomyces sp.
Experiment: as §1
Summary of the method: as §2

| SMILES | Activity |
| --- | --- |
| CO[C@H]1O[C@H](CO)[C@H](O)[C@H](O)[C@H]1O | inactive |
| CC[C@H](CC[C@@H](C)[C@H]1CC[C@H]2[C@@H]3CC=C4C[C@@H](O)CC[C@]4(C)[C@H]3CC[C@]12C)C(C)C | inactive |
| CC[C@H](/C=C/[C@@H](C)[C@H]1CC[C@H]2[C@@H]3CC=C4C[C@@H](O)CC[C@]4(C)[C@H]3CC[C@]12C)C(C)C | inactive |
| C=C(C)[C@@H]1CC[C@]2(C=O)CC[C@]3(C)[C@H](CC[C@@H]4[C@@]5(C)CC[C@H](O)C(C)(C)[C@@H]5CC[C@]43C)[C@@H]12 | inactive |
| C=C(C)[C@@H]1CC[C@]2(C)CC[C@]3(C)[C@H](CC[C@@H]4[C@@]5(C)CC[C@H](O)C(C)(C)[C@@H]5CC[C@]43C)[C@@H]12 | inactive |
| O=c1ccc2cc(O)c(O)cc2o1 | inactive |
| COc1cc(C(=O)O)cc(OC)c1O | inactive |
| C=C1[C@@H]2CC[C@@]3(C)[C@@H](c4ccoc4)OC(=O)C[C@@]13O[C@H]1CC(=O)C(C)(C)[C@H](C(O)C(=O)OC)[C@]12C (stereo not given in full) | inactive |
| C=C(C)[C@@H]1CC[C@]2(C(=O)O)CC[C@]3(C)[C@H](CC[C@@H]4[C@@]5(C)CC[C@H](O)C(C)(C)[C@@H]5CC[C@]43C)[C@@H]12 | inactive |
| C=C(C)[C@@H]1CC[C@]2(CO)CC[C@]3(C)[C@H](CC[C@@H]4[C@@]5(C)CC[C@H](O)C(C)(C)[C@@H]5CC[C@]43C)[C@@H]12 | inactive |
